In ChEMBL document CHEMBL3393037, “Design, synthesis, and biological evaluation of aminothiazole derivatives against the fungal pathogens Histoplasma capsulatum and Cryptococcus neoformans” (Bioorg Med Chem, 2015):
Converted amounts (≈) assume the structure as drawn.

Legend:
[1] = Antifungal activity against Histoplasma capsulatum G217B ATCC 26032 assessed as inhibition of visible growth after 5 days; assay type: functional
Outline: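 Wild-type G217B yeasts kept in HMM at 37 °C under 5% CO2. Wells held 2×10^5 yeasts (hemocytometer count) with a two-fold dilution series from 40 to 0.078 µM, at 1% DMSO in the top dilution. Plates were agitated twice daily and growth followed by A595 over 5 days. MIC is the lowest concentration with no visible growth on visual inspection of the plates.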

[2] = Selectivity index, ratio of MIC50 for human HepG2 cells to MIC50 for Histoplasma capsulatum strain G217B ATCC 26032
[3] = Cytotoxicity against human HepG2 cells after 72 hrs by crystal violet staining method; assay type: cell-based; conditions: for CC50 at 72 h: read-out: MIC50
Outline: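 HepG2 cells in MEM with 10% FBS and 2 mM L-glutamine were seeded at 1×10^4 per well and left to adhere overnight. Compound was added at 0.3 to 80 µM for 72 h. Cells were fixed in 3% paraformaldehyde, stained with 0.1% crystal violet, and the dye taken up in 10% acetic acid and read at A590. Values were normalised to DMSO-matched controls, in triplicate.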

Cryptococcus neoformans = experiment: Antifungal activity against Cryptococcus neoformans MATalpha serotype A strain H99 assessed as inhibition of visible growth after 5 days; assay type: functional; conditions: MATalpha serotype A strain H99, 120 h

Row | Compound | MIC [1] [µM] | MIC50 [1] [µM] | Ratio [2] | CC50 at 72 h [3] [µM] | MIC (Cryptococcus neoformans) [µM] | MIC50 (Cryptococcus neoformans) [µM] | MCC at 72 h ([3]; read-out: MIC) [µM]
1 | O=C(Nc1ncc(-c2ccccc2)s1)C1CCCCC1 | > 20 | > 10 |  |  |  |  | 
2 | O=C(CC1CCCCC1)Nc1ncc(-c2ccccc2)s1 | > 20 | > 10 |  |  |  |  | 
3 | O=C(CCC1CCCCC1)Nc1nnc(Cc2ccccc2)s1 | > 20 | > 10 |  |  |  |  | 
4 | O=C(Nc1nc(-c2ccccc2)cs1)C1CCCC1 | > 20 | > 10 |  |  |  |  | 
5 | O=C(Nc1ncc(Cc2ccccc2)s1)c1cnc(-c2cccs2)s1 | > 20 | > 10 |  |  |  |  | 
6 | O=C(CC1CCCCC1)Nc1ncc(Cc2ccc3ccccc3c2)s1 | 20 (≈ 7.29 µg/mL) | 5.7 (≈ 2.08 µg/mL) |  |  |  |  | 
7 | O=C(CC1CCCCC1)Nc1ncc(Cc2cccc3ccccc23)s1 | 0.6 (≈ 0.219 µg/mL) | 0.4 (≈ 0.146 µg/mL) | 92 | 37 | > 20 | > 10 | 
8 | O=C(Nc1ncc(Cc2ccc(F)cc2)s1)C1CCCC1 | 20 (≈ 6.09 µg/mL) | 5.2 (≈ 1.58 µg/mL) |  |  |  |  | 
9 | CC(C)(C)OC(=O)Nc1ncc(C(O)c2ccccc2)s1 (stereo not given) | > 20 | > 10 |  |  |  |  | 
10 | COc1ccc(Cc2cnc(NC(=O)/C=C/c3ccco3)s2)cc1 | > 20 | > 10 |  |  |  |  | 
11 | O=C(CC1CCCCC1)Nc1ncc(Cc2ccccc2)s1 | 2.5 (≈ 0.786 µg/mL) | 0.7 (≈ 0.22 µg/mL) | >44 | > 40 | > 20 | > 10 | 
12 | O=C(CCC1CCCCC1)Nc1ncc(Cc2cccc(F)c2)s1 | 2.5 (≈ 0.866 µg/mL) | 0.8 (≈ 0.277 µg/mL) | 57 | 40 | > 20 | > 10 | 
13 | O=C(Nc1ncc(Cc2ccccc2)s1)C12CC3CC(CC(C3)C1)C2 | 10 (≈ 3.53 µg/mL) | 5 (≈ 1.76 µg/mL) |  |  |  |  | 
14 | O=C(CC1CCCCC1)Nc1nc(C23CC4CC(CC(C4)C2)C3)cs1 | > 20 | > 10 |  |  |  |  | 
15 | O=C(Nc1ncc(CC2CCCCC2)s1)C12CC3CC(CC(C3)C1)C2 | > 20 | > 10 |  |  |  |  | 
16 | O=C(CCC1CCCCC1)Nc1nc(-c2ccccc2)cs1 | > 20 | > 10 |  |  |  |  | 
17 | O=C(CCC1CCCCC1)Nc1ncc(Cc2cccc(Cl)c2)s1 | 2.5 (≈ 0.907 µg/mL) | 1.1 (≈ 0.399 µg/mL) | 65 | 39 | > 20 | > 10 | 

Row | Compound | MIC [1] [µM] | MIC50 [1] [µM] | Ratio [2] | CC50 at 72 h [3] [µM] | MIC (Cryptococcus neoformans) [µM] | MIC50 (Cryptococcus neoformans) [µM] | MCC at 72 h ([3]; read-out: MIC) [µM]
18 | O=C(CCC1CCCCC1)Nc1nc(C23CC4CC(CC(C4)C2)C3)cs1 | 20 (≈ 7.45 µg/mL) | 5.2 (≈ 1.94 µg/mL) |  |  |  |  | 
19 | O=C(Nc1ncc(Cc2ccc3ccccc3c2)s1)C1CCCCC1 | > 20 | > 10 |  |  |  |  | 
20 | CC(C)C(=O)Nc1nc(C23CC4CC(CC(C4)C2)C3)cs1 | > 20 | > 10 |  |  |  |  | 
21 | O=C(/C=C/C1CCCCC1)Nc1ncc(Cc2ccccc2)s1 | > 20 | > 10 |  |  |  |  | 
22 | O=C(Nc1nc(C23CC4CC(CC(C4)C2)C3)cs1)C1CCCC1 | 20 (≈ 6.61 µg/mL) | 7.4 (≈ 2.45 µg/mL) |  |  |  |  | 
23 | O=C(Nc1ncc(CC2CCCCC2)s1)C1CCCCC1 | 2.5 (≈ 0.766 µg/mL) | 0.7 (≈ 0.215 µg/mL) |  |  | > 20 | > 10 | 
24 | O=C(Nc1ncc(-c2ccccc2)s1)C1CCCC1 | > 20 | > 10 |  |  |  |  | 
25 | O=C(Nc1ncc(Cc2ccc3ccccc3c2)s1)C12CC3CC(CC(C3)C1)C2 | > 20 | > 10 |  |  |  |  | 
26 | O=C(Nc1ncc(Cc2ccccc2)s1)C1CCOCC1 | > 20 | > 10 |  |  |  |  | 
27 | CC(C)C(=O)Nc1ncc(CC2CCCCC2)s1 | > 20 | > 10 |  |  |  |  | 
28 | O=C(Nc1ncc(Cc2ccccc2)s1)N1CCOCC1 | > 20 | > 10 |  |  |  |  | 
29 | O=C(Nc1ncc(CCc2ccccc2)s1)C1CCCC1 | 2.5 (≈ 0.751 µg/mL) | 0.9 (≈ 0.27 µg/mL) |  |  | 5 (≈ 1.5 µg/mL) | 2.7 (≈ 0.811 µg/mL) | 
30 | Cc1cccc(Cc2cnc(NC(=O)C3CCC3)s2)c1 |  | 2.5 (≈ 0.716 µg/mL) |  |  |  |  | 20
31 | CC(C)C(=O)Nc1ncc(Cc2ccc3ccccc3c2)s1 | 20 (≈ 6.21 µg/mL) | 4.5 (≈ 1.4 µg/mL) |  |  |  |  | 
32 | O=C(Nc1ncc(Cc2ccccc2)s1)C1CCCC1 | 5 (≈ 1.43 µg/mL) | 1.6 (≈ 0.458 µg/mL) | >24 | > 40 | 10 (≈ 2.86 µg/mL) | 3.6 (≈ 1.03 µg/mL) | 
33 | O=C(Nc1ncc(Cc2ccccc2)s1)c1ccccc1 | > 20 | > 10 |  |  |  |  | 
